Measurements from publication PMC9334479 (Infectious Diseases and Therapy, 2022).
Where a SMILES comes first, the peptide text is derived from it.

Assays:
[1] = Total plasma concentration of PMB, PMB1 and PMB2 by HPLC-MS/MS; format: in vivo, human; conditions: for Cmin (B1)/Cmin (B2): median (IQR)
Method in brief: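 Critically ill adults received IV PMB sulfate. Plasma was drawn at the sixth or later dose, 10 min after infusion end (Cmax) and just before dosing (Cmin), spun at 3500g, 2–8 °C for 10 min, and stored at −80 °C. Plasma plus polymyxin E internal standard underwent formic acid/acetonitrile extraction. Analysis used C18 gradient LC and positive MRM 402.1→101.15 (PMB1), 397.4→101.15 (PMB2). AKI was graded by RIFLE SCr criteria.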

patients = conditions: cited from earlier work
Free = format: in vivo, human; conditions: for Free Cmax / Free Cmin: equilibrium dialysis, median (IQR); for Correlation between total and free plasma concentrations: Spearman's rank correlation, Cmax and Cmin, Fig. 2
Method in brief: (§1)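 Patient plasma from peak (10 min post-infusion) and trough (pre-dose) draws was dialysed against isotonic phosphate buffer, pH 7.4, across a semipermeable membrane at 37 °C for 5 h. Dialysate and plasma were matrix-matched with blank plasma or buffer, then extracted and quantified by LC–MS/MS as for total levels. fu = Cd/Cp. Total and free levels were compared by Spearman rank correlation.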

plasma protein = assay: Plasma protein binding rate by equilibrium dialysis; format: in vitro ADME; conditions: human, patient plasma, iv
Method in brief: as §1

[2] = pH 7.4, Protein binding rate, Cmax sample, AKI group N = 25, equilibrium dialysis, phosphate buffer pH 7.4, 37 °C, 5 h, LC-MS/MS, median (IQR)
[3] = pH 7.4, Protein binding rate, Cmax sample, non-AKI group N = 64, equilibrium dialysis, phosphate buffer pH 7.4, 37 °C, 5 h, LC-MS/MS, median (IQR)
[4] = pH 7.4, Protein binding rate, Cmin sample, AKI group N = 25, equilibrium dialysis, phosphate buffer pH 7.4, 37 °C, 5 h, LC-MS/MS, median (IQR)
[5] = pH 7.4, Protein binding rate, Cmin sample, non-AKI group N = 64, equilibrium dialysis, phosphate buffer pH 7.4, 37 °C, 5 h, LC-MS/MS, median (IQR)

Compound	Cmin (B1)/Cmin (B2) ([1]; AKI group N = 25)	Cmin (B1)/Cmin (B2) ([1]; non-AKI group N = 64)	Incidence of AKI (patients; colistin given iv as colistimethate sodium)	Optimal cut-off trough concentration for predicting nephrotoxicity (patients; colistin-related nephrotoxicity) [mg/L]	Cmax (B1), RIFLE category Failure (F) ([1]; 1 patient with AKI stage Failure, total plasma peak concentration)	Free Cmax (Free; AKI group N = 25)	Free Cmin (Free; AKI group N = 25)	Correlation between total and free plasma concentrations (Free)	Free Cmax (Free; non-AKI group N = 64)	Free Cmin (Free; non-AKI group N = 64)	fraction unbound at 5 h (plasma protein; pH 7.4)	fraction unbound at 5 h (plasma protein; [2])	fraction unbound at 5 h (plasma protein; [3])	fraction unbound at 5 h (plasma protein; [4])	fraction unbound at 5 h (plasma protein; [5])
CC[C@H](C)CCCCC(=O)N[C@@H](CCN)C(=O)N[C@H](C(=O)N[C@@H](CCN)C(=O)N[C@H]1CCNC(=O)[C@H]([C@@H](C)O)NC(=O)[C@H](CCN)NC(=O)[C@H](CCN)NC(=O)[C@H](CC(C)C)NC(=O)[C@@H](Cc2ccccc2)NC(=O)[C@H](CCN)NC1=O)[C@@H](C)O [PMB, polymyxin B] (HELM PEPTIDE1{[CC[C@H](C)CCCCC(=O)[*:2]].[Dab].T.[Dab].[Dab].[Dab].[dF].L.[Dab].[Dab].T}$PEPTIDE1,PEPTIDE1,5:R3-11:R2$$$V2.0)	3.37 (2.85–3.68)	3.27 (2.91–3.65)	–	–	–	–	–	–	–	–	–	–	–	–	–
colistin	–	–	30–76.1%	3.33	–	–	–	–	–	–	–	–	–	–	–
CC[C@H](C)CCCCC(=O)N[C@@H](CCN)C(=O)N[C@H](C(=O)N[C@@H](CCN)C(=O)N[C@H]1CCNC(=O)[C@H]([C@@H](C)O)NC(=O)[C@H](CCN)NC(=O)[C@H](CCN)NC(=O)[C@H](CC(C)C)NC(=O)[C@@H](Cc2ccccc2)NC(=O)[C@H](CCN)NC1=O)[C@@H](C)O [PMB1, polymyxin B1] (HELM PEPTIDE1{[CC[C@H](C)CCCCC(=O)[*:2]].[Dab].T.[Dab].[Dab].[Dab].[dF].L.[Dab].[Dab].T}$PEPTIDE1,PEPTIDE1,5:R3-11:R2$$$V2.0)	–	–	–	–	6.17	0.19 (0.12–0.26) μg/ml	0.05 (0.04–0.19) μg/ml	positively correlated	0.14 (0.11–0.18) μg/ml	0.07 (0.04–0.10) μg/ml	0.055	0.045	0.042	0.053	0.057
CC(C)CCCCC(=O)N[C@@H](CCN)C(=O)N[C@H](C(=O)N[C@@H](CCN)C(=O)N[C@H]1CCNC(=O)[C@H]([C@@H](C)O)NC(=O)[C@H](CCN)NC(=O)[C@H](CCN)NC(=O)[C@H](CC(C)C)NC(=O)[C@@H](Cc2ccccc2)NC(=O)[C@H](CCN)NC1=O)[C@@H](C)O [PMB2, polymyxin B2] (HELM PEPTIDE1{[CC(C)CCCCC(=O)[*:2]].[Dab].T.[Dab].[Dab].[Dab].[dF].L.[Dab].[Dab].T}$PEPTIDE1,PEPTIDE1,5:R3-11:R2$$$V2.0)	–	–	–	–	–	0.16 (0.14–0.19) μg/ml	0.07 (0.06–0.09) μg/ml	positively correlated	0.14 (0.11–0.18) μg/ml	0.07 (0.05–0.10) μg/ml	0.215	0.141	0.161	0.194	0.221
